The values below come from ChEMBL document CHEMBL4428089 (Bioorg Med Chem, 2016).

Active and inactive are the calls of the source. No cut-off for these calls is given here.

The target of experiment [1] is D(2) dopamine receptor (Rattus norvegicus, UniProt P61169). Put plainly: Displacement of [3H]spiperone from rat D2L dopamine receptor expressed in HEK293 cell membranes after 1 hr. (Displacement assays read how much labelled ligand stays bound in the presence of the test substance.)
Experiment [2] addresses D(3) dopamine receptor (Rattus norvegicus, UniProt P19020). As to the kind of experiment: Displacement of [3H]spiperone from rat D3 dopamine receptor expressed in HEK293 cell membranes after 1 hr.
The species named for experiment [3] is Rattus norvegicus. As to the kind of experiment: Selectivity ratio of Ki for rat D2L dopamine receptor expressed in HEK293 cells to Ki for rat D3 dopamine receptor expressed in HEK293 cells. Format: cell-based.
Experiment [4] deals with T1, D(2) dopamine receptor (Homo sapiens, UniProt P14416). Put plainly: Agonist activity at human D2 dopamine receptor expressed in CHO cells by [35S]GTPgammaS binding assay. The format is functional, cell-based. Put shortly:
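[35S]GTPγS binding stimulated in CHO cells expressing human D2 or D3 receptors. The D2/D3 ratio is the ratio of the EC50 values. Values are means ± SEM of three to five experiments, each run in triplicate.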
(In general: GTPγS resists hydrolysis and so accumulates on activated G proteins.)

Experiment [5] addresses T1, D(2) dopamine receptor. Put plainly: Agonist activity at human D2 dopamine receptor expressed in CHO cells by [35S]GTPgammaS binding assay relative to dopamine. Format: functional, cell-based. In a few lines:
(§1)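 [35S]GTPγS binding stimulated in CHO cells expressing human D2 or D3 receptors. […] The D2/D3 ratio is the ratio of the EC50 values. Values are means ± SEM of three to five experiments, each run in triplicate.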

Experiment [6] deals with T2, D(3) dopamine receptor (Homo sapiens, UniProt P35462). As to the kind of experiment: Agonist activity at human D3 dopamine receptor expressed in CHO cells by [35S]GTPgammaS binding assay. Format: functional, cell-based.
T2 sequence (P35462 whole entry): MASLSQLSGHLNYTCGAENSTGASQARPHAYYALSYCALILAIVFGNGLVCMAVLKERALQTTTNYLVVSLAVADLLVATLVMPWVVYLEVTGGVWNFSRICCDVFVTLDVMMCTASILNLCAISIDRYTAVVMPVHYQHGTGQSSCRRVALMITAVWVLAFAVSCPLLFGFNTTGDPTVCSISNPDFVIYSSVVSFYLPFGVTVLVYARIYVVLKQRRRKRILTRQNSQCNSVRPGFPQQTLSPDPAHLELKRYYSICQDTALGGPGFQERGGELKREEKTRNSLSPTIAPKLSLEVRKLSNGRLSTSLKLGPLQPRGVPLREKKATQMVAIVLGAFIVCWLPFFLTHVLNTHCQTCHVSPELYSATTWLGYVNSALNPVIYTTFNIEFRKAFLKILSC
Experiment [7] deals with T2, D(3) dopamine receptor. As to the kind of experiment: Agonist activity at human D3 dopamine receptor expressed in CHO cells by [35S]GTPgammaS binding assay relative to dopamine. Format: functional, cell-based. In a few lines: as §1
The subject of experiment [8] is PC-12. As to the kind of experiment: Neuroprotective activity against 6-OHDA induce toxicity in rat PC12 cells assessed as cell viability preincubated for 24 hrs followed by 6-OHDA addition for 24 hrs by MTT assay. The format is functional, cell-based. In a few lines:
(§2)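 PC12 cells were pretreated for 24 h across a concentration range (0.1-30 µM or 1-50 µM, depending on compound). A single dose of 75 µM 6-OHDA was then added for a further 24 h. Cell viability was measured by MTT assay.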
(In general: Tetrazolium assays rely on reduction of a dye to a coloured formazan, in cell work by metabolically active cells.)

The subject of experiment [9] is PC-12. As to the kind of experiment: Neuroprotective activity against 6-OHDA induce toxicity in rat PC12 cells assessed as cell viability at 30 uM preincubated for 24 hrs followed by 6-OHDA addition for 24 hrs by MTT assay. The format is functional. The settings on record: read-out: Activity. Put shortly:
as §2

The target in experiment [10] is Alpha-synuclein (Homo sapiens) (UniProt P37840). As to the kind of experiment: Inhibition of recombinant alphaSN (unknown origin) fibrillation at 120 uM after 6 days by ThT fluorescence assay. In a few lines:
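α-Synuclein was shaken for 6 days with or without the drug. Fibrillization was read by ThT fluorescence, normalized to α-synuclein shaken alone at day 6. Drugs were also tested alone in the ThT read-out. Values are means ± SEM of three independent experiments, compared by one-way ANOVA with Tukey post hoc test.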

The species entered for experiment [11] is Homo sapiens. As to the kind of experiment: Selectivity ratio of EC50 for human D2 dopamine receptor expressed in CHO cells to EC50 for human D3 dopamine receptor expressed in CHO cells. The format is cell-based. Put shortly:
as §1

The subject of experiment [12] is Rattus norvegicus. Put plainly: Reversal of reserpine-induced hypolocomotion in Sprague-Dawley rat assessed as locomotor stimulation at 10 umol/kg, ip administered 18 hrs post reserpine challenge measured over 6 hrs. The format is functional, organism-based. Put shortly: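 Rats received reserpine 5 mg/kg s.c. The drug was given at 10 µmol/kg i.p. 18 h after reserpine. Horizontal activity (beam interruptions) was recorded in 30-min intervals and compared with reserpine-only controls. n=3 rats per value, mean ± SEM, one-way ANOVA.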

Experiment [13] addresses Alpha-synuclein (Homo sapiens) (UniProt P37840). Put plainly: Induction of recombinant alphaSN (unknown origin) fibrillation at 120 uM after 6 days by ThT fluorescence assay. Put shortly:
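Cell-free alpha-synuclein aggregation: SN shaken alone or co-incubated with each drug for 6 days. Fibrillization read by thioflavin T fluorescence and normalized to SN shaken alone for six days. Drugs were also run without SN to check for ThT interference. Means ± SEM of three independent experiments; one-way ANOVA with Tukey's post hoc test.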

T1 sequence (P14416 whole entry): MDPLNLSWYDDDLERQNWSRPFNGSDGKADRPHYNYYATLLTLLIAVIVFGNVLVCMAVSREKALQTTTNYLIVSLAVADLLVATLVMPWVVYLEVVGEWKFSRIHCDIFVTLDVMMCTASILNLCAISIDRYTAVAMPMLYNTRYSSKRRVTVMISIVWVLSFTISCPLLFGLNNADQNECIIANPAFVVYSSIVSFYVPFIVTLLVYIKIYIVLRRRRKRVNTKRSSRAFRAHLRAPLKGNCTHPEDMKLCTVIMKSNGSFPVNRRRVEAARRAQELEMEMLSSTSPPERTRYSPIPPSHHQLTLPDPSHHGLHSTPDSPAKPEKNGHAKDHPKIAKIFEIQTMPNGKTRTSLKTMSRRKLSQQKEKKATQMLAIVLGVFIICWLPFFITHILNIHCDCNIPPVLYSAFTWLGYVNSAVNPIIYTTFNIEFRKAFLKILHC
D(3) dopamine receptor (Rattus norvegicus, UniProt P19020), sequence (P19020 whole entry): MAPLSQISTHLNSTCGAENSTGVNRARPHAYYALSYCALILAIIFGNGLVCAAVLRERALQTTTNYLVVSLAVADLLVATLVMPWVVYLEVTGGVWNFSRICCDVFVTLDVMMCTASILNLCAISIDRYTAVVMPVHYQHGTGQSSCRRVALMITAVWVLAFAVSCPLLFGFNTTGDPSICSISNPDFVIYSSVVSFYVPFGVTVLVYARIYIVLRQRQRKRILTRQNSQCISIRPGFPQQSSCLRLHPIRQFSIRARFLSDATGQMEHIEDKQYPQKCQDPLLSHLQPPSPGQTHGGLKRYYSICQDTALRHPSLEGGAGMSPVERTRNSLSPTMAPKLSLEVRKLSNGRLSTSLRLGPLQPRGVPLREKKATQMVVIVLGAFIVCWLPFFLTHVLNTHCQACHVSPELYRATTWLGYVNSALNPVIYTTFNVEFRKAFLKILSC
D(2) dopamine receptor (Rattus norvegicus, UniProt P61169), sequence (P61169 whole entry): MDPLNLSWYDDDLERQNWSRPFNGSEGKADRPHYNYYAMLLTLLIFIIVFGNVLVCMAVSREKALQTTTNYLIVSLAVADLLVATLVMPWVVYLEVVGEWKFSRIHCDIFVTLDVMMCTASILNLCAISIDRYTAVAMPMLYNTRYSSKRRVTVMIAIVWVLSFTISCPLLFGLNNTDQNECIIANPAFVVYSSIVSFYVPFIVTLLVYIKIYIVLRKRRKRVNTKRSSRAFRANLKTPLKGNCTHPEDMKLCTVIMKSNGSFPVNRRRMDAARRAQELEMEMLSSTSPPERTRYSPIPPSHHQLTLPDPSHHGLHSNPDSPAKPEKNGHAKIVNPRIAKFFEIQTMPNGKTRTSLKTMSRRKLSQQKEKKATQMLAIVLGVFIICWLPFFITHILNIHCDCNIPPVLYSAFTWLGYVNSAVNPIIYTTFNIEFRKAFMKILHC

In the case of `CCCN(CCCCCc1ccc(O)c(O)c1)[C@H]1CCc2c(O)cccc2C1`, the results for the Ki in experiment [1] and in experiment [2] were 4.67 nM and 0.493 nM, respectively. Moreover, the Ratio Ki in [3] was determined as 9. The EC50 in [4] was found to be 0.27 nM; in [6], 0.33 nM. Further, the Emax in experiment [5] was 88.8%; in [7] it was 90.9%. The Activity result in experiment [8] was “Dose-dependent effect”. In experiment [9], the viability at 30 µM lay in the range of 18 to 25%. In addition, the inhibition entry in [10] was “Active”. Also, in [11], the Ratio EC50 came to 0.82.
`CCCN(CCCCCc1cc(O)ccc1O)[C@H]1CCc2nc(N)sc2C1` yielded a Ki in experiment [2] of 0.78 nM. Besides, the EC50 came to 9.3 nM in experiment [4] and 1.22 nM in [6]. The values for the Emax in experiment [5] and in [7] were 88% and 90.9%, respectively.
Turning to `CCCN(CCC)CCc1cccc2c1CC(=O)N2`, in experiment [12], the result was Active.
For `CCCN[C@H]1CCc2nc(N)sc2C1`, the outcome in [13] was Active.
For `CCCN(CCCCCc1ccc(O)c(OC)c1)C1CCc2nc(N)sc2C1` (racemic), the affinity in experiment [2] corresponds to a Ki of 3.62 nM. The Ratio Ki in [3] amounted to 48.
Turning to `CCCN(CCC/C=C\c1ccc(O)c(OC)c1)C1CCc2nc(N)sc2C1` (racemic), the Ratio Ki in [3] came out at 10.
As for `CCCN(CCCc1ccc(O)c(OC)c1)C1CCc2nc(N)sc2C1` (racemic), the Ratio Ki in [3] was determined as 153.
With `CCCN(CCC/C=C/c1ccc(O)c(OC)c1)C1CCc2nc(N)sc2C1` (racemic), the Ki in experiment [1] stood at 150 nM; in experiment [2], 4.24 nM. Further, in [3], the Ratio Ki amounted to 35.
For `CCCN(CCC)C1CCc2c(O)cccc2C1` (configuration not stated), in experiment [13], the result was Active.
Take `CCCN(CCCCCc1ccc(O)c(O)c1)C1CCc2nc(N)sc2C1` (racemic): the Ratio Ki in experiment [3] came to 45.
Turning to `CCCN(CCCCCc1ccc(O)c(OC)c1)[C@H]1CCc2nc(N)sc2C1`, the Ratio Ki in [3] is 43. The EC50 in [4] came to 2.09 nM; in [6], 0.78 nM. For the same molecule, the results for the Emax in [5] and in experiment [7] were 96.2% and 94.4%, respectively. The Ratio EC50 in experiment [11] came out at 2.68.
Turning to `CCCN(CCCCCc1ccc(O)c(O)c1)[C@H]1CCc2nc(N)sc2C1`, the Ratio Ki in experiment [3] turned out to be 46. Moreover, the values for the EC50 in experiment [4] and in [6] were 22.9 nM and 2.62 nM, respectively. In addition, the Emax in experiment [5] was 97.4%; in experiment [7], 83.4%. Besides, the outcome in experiment [12] was Active. Besides, the Activity result in experiment [8] was “Dose-dependent effect”. Besides, the viability at 30 µM in experiment [9] was in the range of 18 to 25%. Moreover, the inhibition entry in experiment [10] is “Active”. In addition, the Ratio EC50 in experiment [11] stood at 8.74.
With `CCCN(CCCCCCc1ccc(O)c(OC)c1)C1CCc2nc(N)sc2C1` (racemic), the Ki in experiment [1] amounted to 58.5 nM; in experiment [2] it was 0.675 nM. For the same molecule, the Ratio Ki in experiment [3] amounted to 87.
In the case of `CCCN(C/C=C/c1ccc(O)c(OC)c1)C1CCc2nc(N)sc2C1` (configuration not stated), in [3], the Ratio Ki was 119.
Turning to `CCCN(CCC/C=C/c1ccc(O)c(OC)c1)[C@H]1CCc2nc(N)sc2C1`, the Ki in experiment [1] is 123 nM; in [2] it was 22.3 nM. Further, the Ratio Ki in experiment [3] was 6. In addition, the EC50 stood at 37.7 nM in [4] and 20.4 nM in experiment [6]. For the same molecule, the maximum response (Emax) was determined as 84.3% in experiment [5] and 87.5% in experiment [7]. Also, in experiment [8], the Activity result is “Dose-dependent effect”. Besides, the viability at 30 µM in experiment [9] was in the range of 18 to 25%. Further, in experiment [11], the Ratio EC50 was 1.85.

By Ki is commonly meant a dissociation constant, usually derived from enzyme kinetics or from competition with a known ligand. A lower Ki goes with higher affinity. In general, EC50 refers to the midpoint of the concentration-response curve. Low readings indicate an effect from little substance, high ones a need for much substance. In general, Emax refers to the greatest response seen or fitted, relative to the assay's reference.
